Laboratory results as given in ChEMBL document CHEMBL3576829, “Design, synthesis and evaluation of scutellarein-O-alkylamines as multifunctional agents for the treatment of Alzheimer's disease” (Eur J Med Chem, 2015).

Assays:
[1] = Inhibition of BuChE in rat serum using butyrylthiocholine iodide as substrate after 15 mins by Ellman's method; settings: 0.25 h
Summary of the method: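 Rat serum (25%, 10 µL) in 100 µL with 1 mmol/L butyrylthiocholine iodide stock, pH 7.4 phosphate buffer and graded inhibitor levels, 37°C for 15 min; DTNB (0.2%) then added and absorbance read at 405 nm.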

[2] = biological target: T1, Acetylcholinesterase (Rattus norvegicus, UniProt P37136); experiment: Inhibition of AChE in rat cortex using acetylthiocholine iodide as substrate after 15 mins by Ellman's method
T1 sequence (P37136 whole entry): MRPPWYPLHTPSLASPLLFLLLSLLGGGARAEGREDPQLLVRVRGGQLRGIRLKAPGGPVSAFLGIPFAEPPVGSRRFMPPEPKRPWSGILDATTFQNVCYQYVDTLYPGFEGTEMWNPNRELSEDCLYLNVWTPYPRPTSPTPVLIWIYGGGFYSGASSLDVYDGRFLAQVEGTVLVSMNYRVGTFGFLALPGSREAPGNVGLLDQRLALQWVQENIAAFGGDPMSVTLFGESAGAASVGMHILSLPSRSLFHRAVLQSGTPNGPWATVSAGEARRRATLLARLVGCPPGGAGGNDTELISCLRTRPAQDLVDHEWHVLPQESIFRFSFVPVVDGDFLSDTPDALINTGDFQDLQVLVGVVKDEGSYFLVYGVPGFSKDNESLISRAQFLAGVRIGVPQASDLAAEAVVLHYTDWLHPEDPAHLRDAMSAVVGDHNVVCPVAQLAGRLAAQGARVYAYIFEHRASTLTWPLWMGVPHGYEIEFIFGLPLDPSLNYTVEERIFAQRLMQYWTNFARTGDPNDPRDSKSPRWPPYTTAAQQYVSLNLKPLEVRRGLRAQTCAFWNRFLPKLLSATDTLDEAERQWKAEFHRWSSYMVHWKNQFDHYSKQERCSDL

[3] = organism: Rattus norvegicus; experiment: Selectivity index, ratio of IC50 for rat serum BuChE to IC50 for rat cortex AChE
[4] = biological target: Acetylcholinesterase (Electrophorus electricus, UniProt O42275); experiment: Inhibition of electric eel AChE using acetylthiocholine iodide as substrate after 15 mins by Ellman's method
Sequence of Acetylcholinesterase (Electrophorus electricus, UniProt O42275) (O42275 whole entry): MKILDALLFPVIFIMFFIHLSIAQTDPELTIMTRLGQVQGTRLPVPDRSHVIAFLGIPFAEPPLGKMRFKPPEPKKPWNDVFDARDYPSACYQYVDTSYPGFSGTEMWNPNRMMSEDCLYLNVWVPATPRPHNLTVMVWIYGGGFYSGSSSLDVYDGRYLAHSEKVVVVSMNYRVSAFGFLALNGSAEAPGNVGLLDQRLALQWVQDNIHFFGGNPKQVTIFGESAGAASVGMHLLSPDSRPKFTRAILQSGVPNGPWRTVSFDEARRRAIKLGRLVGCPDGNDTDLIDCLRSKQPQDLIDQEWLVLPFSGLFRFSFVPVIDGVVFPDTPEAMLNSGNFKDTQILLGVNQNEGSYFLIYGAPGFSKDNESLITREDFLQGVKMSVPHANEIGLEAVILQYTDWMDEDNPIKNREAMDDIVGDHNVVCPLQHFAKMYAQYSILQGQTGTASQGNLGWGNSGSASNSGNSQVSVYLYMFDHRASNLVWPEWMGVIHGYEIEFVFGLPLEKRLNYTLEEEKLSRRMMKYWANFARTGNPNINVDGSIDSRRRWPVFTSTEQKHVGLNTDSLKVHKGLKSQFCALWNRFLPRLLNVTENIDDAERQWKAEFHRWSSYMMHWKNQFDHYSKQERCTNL

Row | Structure (SMILES) | IC50 [1] [µM] | IC50 [2] [µM] | Ratio IC50 [3] | IC50 [4] [µM]
1 | CCN(CCCOc1ccc(-c2cc(=O)c3c(OC)c(OC)c(OC)cc3o2)cc1)Cc1ccccc1 | 81.3 | 2.04 | 39.9 | 7.3
2 | COc1cc2oc(-c3ccc(OCCCN4CCN(C)CC4)cc3)cc(=O)c2c(OC)c1OC | > 500 | 8.3 | > 60.2 | 34.7
3 | COc1cc2oc(-c3cccc(OCCCCN4CCN(C)CC4)c3)cc(=O)c2c(OC)c1OC | > 500 | 0.25 | > 2000 | 1.15
4 | COc1ccccc1CN(C)CCCOc1ccc(-c2cc(=O)c3c(OC)c(OC)c(OC)cc3o2)cc1 | 108 | 1.76 | 61.1 | 8.6
5 | COc1ccccc1CN(C)CCCOc1cccc(-c2cc(=O)c3c(OC)c(OC)c(OC)cc3o2)c1 | 75.4 | 0.38 | 198 | 1.59
6 | COc1ccccc1CN(C)CCCCCCOc1cccc(-c2cc(=O)c3c(OC)c(OC)c(OC)cc3o2)c1 | 60.7 | 0.96 | 63.2 | 4.5
7 | CCN(CCCOc1cccc(-c2cc(=O)c3c(O)c(OC)c(OC)cc3o2)c1)Cc1ccccc1OC | 240 | 1.58 | 152 | 4.5
8 | COc1cc2oc(-c3cccc(OCCCN4CCN(Cc5ccccc5)CC4)c3)cc(=O)c2c(OC)c1OC | 149 | 3.12 | 47.7 | 1.59
9 | COc1ccccc1CN(C)CCCOc1ccc(-c2cc(=O)c3c(O)c(OC)c(OC)cc3o2)cc1 | > 500 | 5 | > 100 | 31.1
10 | COc1ccccc1CN(C)CCCCOc1ccc(-c2cc(=O)c3c(O)c(OC)c(OC)cc3o2)cc1 | > 500 | 3.43 | > 146 | 14.4
11 | COc1cc2oc(-c3ccc(OCCCN(C)Cc4ccccc4)cc3)cc(=O)c2c(OC)c1OC | 136 | 2.62 | 51.8 | 11.5
12 | COc1ccccc1CN(C)CCCCCCOc1cccc(-c2cc(=O)c3c(O)c(OC)c(OC)cc3o2)c1 | 404 | 1.59 | 254 | 5.8
13 | COc1ccccc1CN(C)CCCCCCOc1ccc(-c2cc(=O)c3c(OC)c(OC)c(OC)cc3o2)cc1 | 96.1 | 0.45 | 214 | 2.23
14 | COc1cc2oc(-c3cccc(OCCCCCCN4CCN(Cc5ccccc5)CC4)c3)cc(=O)c2c(OC)c1OC | > 500 | 7.33 | > 68.2 | 21.4
15 | COc1cc2oc(-c3cccc(OCCCN4CCN(C)CC4)c3)cc(=O)c2c(OC)c1OC | > 500 | 7.47 | > 66.9 | 35.2
16 | CCN(CCCCOc1cccc(-c2cc(=O)c3c(O)c(OC)c(OC)cc3o2)c1)Cc1ccccc1OC | > 500 | 2.4 | > 208 | 7.97
17 | CCN(CCCCOc1cccc(-c2cc(=O)c3c(OC)c(OC)c(OC)cc3o2)c1)Cc1ccccc1 | 63.4 | 2.35 | 27 | 8.3
18 | CCN(CCCCOc1cccc(-c2cc(=O)c3c(OC)c(OC)c(OC)cc3o2)c1)Cc1ccccc1OC | 78.3 | 0.8 | 97.9 | 2.37
19 | COc1cc2oc(-c3cccc(OCCN(C)Cc4ccccc4)c3)cc(=O)c2c(OC)c1OC | 87.9 | 9.2 | 9.6 | 35.7
20 | COc1ccccc1CN(C)CCCCOc1cccc(-c2cc(=O)c3c(OC)c(OC)c(OC)cc3o2)c1 | 85 | 2.61 | 32.6 | 12.2
21 | CCN(CCCCCCOc1cccc(-c2cc(=O)c3c(OC)c(OC)c(OC)cc3o2)c1)Cc1ccccc1OC | 41.6 | 0.22 | 189 | 1.3
22 | CCN(CCCOc1cccc(-c2cc(=O)c3c(OC)c(OC)c(OC)cc3o2)c1)Cc1ccccc1OC | 77.2 | 0.33 | 234 | 1.78

Row | Structure (SMILES) | IC50 [1] [µM] | IC50 [2] [µM] | Ratio IC50 [3] | IC50 [4] [µM]
23 | COc1cc2oc(-c3cccc(OCCCCN4CCN(Cc5ccccc5)CC4)c3)cc(=O)c2c(OC)c1OC | 109 | 4.03 | 27 | 25.3
24 | COc1cc2oc(-c3ccc(OCCCCCCN4CCN(Cc5ccccc5)CC4)cc3)cc(=O)c2c(OC)c1OC | > 500 | 8.07 | > 62 | 26.5
25 | COc1ccccc1CN(C)CCOc1cccc(-c2cc(=O)c3c(OC)c(OC)c(OC)cc3o2)c1 | 31.4 | 3.22 | 9.8 | 2.49
26 | CCN(CCCCCCOc1cccc(-c2cc(=O)c3c(O)c(OC)c(OC)cc3o2)c1)Cc1ccccc1OC | 484 | 1.27 | 381 | 0.77
27 | COc1cc2oc(-c3ccc(OCCCN4CCN(Cc5ccccc5)CC4)cc3)cc(=O)c2c(OC)c1OC | > 500 | 1.8 | > 278 | 8.7
28 | COc1cc2oc(-c3ccc(OCCCCN4CCN(C)CC4)cc3)cc(=O)c2c(OC)c1OC | 146 | 1.07 | 136 | 5.27
29 | CCN(CCOc1cccc(-c2cc(=O)c3c(OC)c(OC)c(OC)cc3o2)c1)Cc1ccccc1 | 79.6 | 3.37 | 23.6 | 3.8
30 | COc1cc2oc(-c3cccc(OCCN4CCN(C)CC4)c3)cc(=O)c2c(OC)c1OC | > 500 | 8.2 | > 61 | 22.5
31 | COc1cc2oc(-c3cccc(OCCCCCCN(C)Cc4ccccc4)c3)cc(=O)c2c(OC)c1OC | 78.7 | 2.13 | 36.9 | 6.13
32 | CCN(CCCCCCOc1ccc(-c2cc(=O)c3c(OC)c(OC)c(OC)cc3o2)cc1)Cc1ccccc1 | > 500 | 0.34 | > 1470 | 2.83
33 | COc1ccccc1CN(C)CCCCCCOc1ccc(-c2cc(=O)c3c(O)c(OC)c(OC)cc3o2)cc1 | > 500 | 5.07 | > 98.6 | 22.6
34 | COc1ccccc1CN(C)CCCCOc1cccc(-c2cc(=O)c3c(O)c(OC)c(OC)cc3o2)c1 | > 500 | 7.73 | > 64.7 | 31
35 | COc1cc2oc(-c3cccc(OCCCCN(C)Cc4ccccc4)c3)cc(=O)c2c(OC)c1OC | 90.7 | 4.53 | 20 | 18.4
36 | CCN(CCCOc1cccc(-c2cc(=O)c3c(OC)c(OC)c(OC)cc3o2)c1)Cc1ccccc1 | 101 | 5.4 | 18.7 | 20.4
37 | CCN(CCCCCCOc1cccc(-c2cc(=O)c3c(OC)c(OC)c(OC)cc3o2)c1)Cc1ccccc1 | 52.1 | 2.03 | 25.7 | 12.2
38 | COc1cc2oc(-c3cccc(OCCCN(C)Cc4ccccc4)c3)cc(=O)c2c(OC)c1OC | 117 | 5.17 | 22.7 | 25
39 | COc1ccccc1CN(C)CCCOc1cccc(-c2cc(=O)c3c(O)c(OC)c(OC)cc3o2)c1 | 354 | 8.1 | 43.7 | 28.6
40 | COc1cc2oc(-c3cccc(OCCN4CCN(Cc5ccccc5)CC4)c3)cc(=O)c2c(OC)c1OC | > 500 | 1.18 | > 424 | 2.91
41 | O=c1cc(-c2ccc(O)cc2)oc2cc(O)c(O)c(O)c12 [SCUTELLAREIN] | > 500 | > 500 | – | –
42 | COc1cc2oc(-c3ccc(OCCCCN4CCN(Cc5ccccc5)CC4)cc3)cc(=O)c2c(OC)c1OC | 131 | 2.56 | 51.1 | 8.53
43 | COc1cc2oc(-c3ccc(OCCCCCCN(C)Cc4ccccc4)cc3)cc(=O)c2c(OC)c1OC | 84.6 | 0.99 | 85.5 | 5.4
